Source: PubChem BioAssay (several laboratories)
In the library only some 2.2% were active in any assay of this set; here they are far more common.
Diaph act CS = activates diaphorase or chemically reduces, flagging diaphorase assay artifacts; Diaphorase/resazurin coupled assay, resorufin fluorescence, 16 min; hits give high values; 1 = vehicle wells, 0 = NADH-free wells; activation factor at 20 µM; 0.005% of 190,000 active;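 active = diaphorase activity raised at least twofold by the compound at 20 µM; inactive = activation factor below 2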
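Material: bacterial diaphorase enzyme (C. kluyveri); amount: enzyme 0.07 U/mL final; reagent: NADH substrate 0.114 mM plus resazurin dye 0.1 mM, final; doses: single compound dose of 20 µM, 1% DMSO final; timing: 16 min enzyme reaction, ambient temperature; measured by: fluorescence of resorufin, 544 nm excitation, 590 nm emission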
ROMK mod = modulators of human ROMK potassium channel. P48048. Tet-inducible ROMK, thallium flux fluorescence; actives lie on both sides. B-score at 10 µM. 2% of 130,000 active. AID 1918;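 active = signal ratio slope over the read window, or its plate-corrected B-score, at least 3 SD from the plate mean, either direction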;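 note: B-score of the F/F0 ratio slope over 7 to 12 s after thallium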
G6PDH CS = inhibits Leuconostoc G6PDH, flagging false hits in G6PDH-based assays | Purified L. mesenteroides G6PDH, diaphorase/resazurin coupled fluorescence, 45 min | inhibition, % at 5 µM | 0.12% of 200,000 active; in the data active = inhibition above about 50%
PMI act = activators of human phosphomannose isomerase; P34949; activation factor at 20 µM; purified human PMI, coupled resazurin fluorescence, 20 min; hits give high values; 1 = vehicle control, 0 substrate-free wells; AID 1214; 0.005% of 190,000 active;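 active = activation factor of 2 or more at 20 µM, relative to plate controls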
Target sequence (P34949 whole entry, looked up): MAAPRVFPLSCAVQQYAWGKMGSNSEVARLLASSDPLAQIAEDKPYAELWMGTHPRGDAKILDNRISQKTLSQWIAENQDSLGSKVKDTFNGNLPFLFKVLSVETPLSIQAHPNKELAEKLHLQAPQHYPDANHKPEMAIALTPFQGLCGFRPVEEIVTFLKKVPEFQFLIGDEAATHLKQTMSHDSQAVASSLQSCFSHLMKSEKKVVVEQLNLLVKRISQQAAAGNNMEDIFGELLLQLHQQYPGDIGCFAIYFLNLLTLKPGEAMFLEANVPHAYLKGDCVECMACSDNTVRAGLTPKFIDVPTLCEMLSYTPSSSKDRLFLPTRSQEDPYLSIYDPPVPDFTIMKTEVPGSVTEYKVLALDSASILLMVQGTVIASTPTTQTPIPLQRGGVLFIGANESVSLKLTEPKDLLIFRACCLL
PMI act hi M6P = PMI (human) activation, high substrate; P34949; coupled PMI enzyme assay, resazurin fluorescence, 20 min; hits give high values; 1 = untreated enzyme, 0 = substrate-free blank; activation factor at 20 µM; 0.34% of 190,000 active;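 active = activation factor of 2 or more at 20 µM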
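Test system: Human PMI in coupled enzyme assay | Input: 15 ng/mL PMI | Medium: HEPES-buffered pH 7.4 with magnesium and detergent | Compound: One concentration, 20 µM, in 1% DMSO | Incubation: Enzyme reaction with compound 20 min at room temperature | Detection: Diaphorase-driven resazurin-to-resorufin fluorescence, excitation 544, emission 590 nm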
Diaph inh CS = inhibits diaphorase or chemically oxidizes, flagging diaphorase assay artifacts; 0.69% of 190,000 active; AID 1217; diaphorase resazurin-to-resorufin fluorescence, NADH, 16 min; bacterial (C. kluyveri) enzyme, not human; inhibition, % at 20 µM;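 active = primary screen inhibition at 20 µM above a set limit, cut at about 50% in these data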;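 note: plate controls were DMSO with full reaction for no effect and wells lacking NADH for full effect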
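Test system: diaphorase enzyme from Clostridium kluyveri; amount: diaphorase at 0.14 U/mL in enzyme working solution; detection: fluorescence of resorufin formed from resazurin, Ex 544/Em 590 nm; times: reaction incubation of 16 min at room temperature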
ROMK hit retest = human ROMK channel modulation, retest confirmation | 54% of 3,000 active | normalized thallium flux (F/F0 slope) at 10 µM | ROMK thallium flux, fluorescence ratio; hits give low values | shares compounds with ROMK mod | AID 1917;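 active = Flux at 10 µM at least 3 SD below or above vehicle control mean in one or both replicates; inconclusive = no clear call, values can overlap the other calls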
Numbers without * were called inactive; ? = inconclusive; nt = no result shown.

SMILES	Diaph act CS	ROMK mod	G6PDH CS	PMI act	PMI act hi M6P	Diaph inh CS	ROMK hit retest
NC(=O)C1(C(N)=O)OC1c1ccc(Cl)c(Cl)c1 (centres undefined)	nt	1.3	nt	nt	nt	nt	nt
C#CCOCCOCCOCCNc1nc(N2CCN(C(=O)[C@H](Cc3ccc(O)cc3)n3cc(CCO)nn3)CC2)nc(N2CCN(C(=O)[C@H](Cc3ccc(O)cc3)n3cc(CCO)nn3)CC2)n1	1.1	-0.033	-1	1.4	1.5	-13	nt
CCSc1ncnc2c1sc1nc3c(cc12)COC(C)(C)C3	1	0.7	-30	0.9	0.9	3	nt
Cc1ccc(-n2c(SC3CCOC3=O)nc3ccccc3c2=O)cc1 (centres undefined)	0.8	0.24	-1	1	1	20	nt
CC(C)C(c1nnnn1Cc1ccc(F)cc1)N1CCN(C2CCCC2)CC1 (centres undefined)	1	-4.6*	15	0.9	1	0	0.059*
COCCNC(=O)/C(C#N)=C/c1cccc(/C=C(\C#N)C(=O)NCCOC)c1	1	nt	4	1.1	1.1	5	0.037*
O=C(/C=C/c1cccc([N+](=O)[O-])c1)OC1CCCCC1=O (centres undefined)	0.9	0.15	-3	1	1	6	nt
CC(C)N(CCn1c(=S)[nH]c2ccccc2c1=O)C(C)C	0.9	3.2*	0	1.1	1.1	6	0.068*
CCOc1ccccc1CN1CCN(CCCn2cccn2)CC1CCO (centres undefined)	nt	0.59	11	nt	nt	nt	nt
COc1cc(C(=O)NCC(c2ccccc2)N(C)C)ccc1OCC(=O)N1CCOCC1 (centres undefined)	1	0.21	6	1	1	3	nt
CCOc1ccc(S(=O)(=O)N(C)CCO)cc1-c1nc2c(C(C)(C)C)nn(C)c2c(=O)[nH]1	0.8	-4.3*	3	0.9	0.9	23	0.048*
COC(=O)[C@@H]1CCCN1C(=O)CCc1nnc(CCC2CCCCC2)o1	1	-0.0029	6	0.9	1	4	nt
CNC(=O)/C(C#N)=C/c1c(N(Cc2ccccc2)Cc2ccccc2)nc2c(C)cccn2c1=O	0.9	nt	-9	0.9	1	11	0.059*
CCOC(=O)N1CCN(CC(=O)Nc2ccc([N+](=O)[O-])cc2C(=O)Nc2ccccc2F)CC1	0.9	nt	-4	0.8	0.9	12	nt
C=CCN=C1SC(C)(C)C(=O)N1S(=O)(=O)c1ccc(C)cc1	0.8	-1.2	3	1	1	16	nt
N#C/C(=C\c1cccc([N+](=O)[O-])c1)C(=O)NCc1cccnc1	0.9	nt	2	0.8	0.9	13	0.022*
C=CCn1c(SCc2ccc(C(=O)Nc3nccs3)cc2)nnc1-c1ccc(C)c(Cl)c1	0.9	nt	-38	0.9	1	13	0.073
COc1cccc(C2=NOC(C(=O)NCc3ccco3)C2)c1 (centres undefined)	0.9	5*	8	0.9	0.9	7	0.081
CCOCC(=O)Nc1ccc([N+](=O)[O-])cc1C	1.1	0.0049	7	1	1	-10	nt
Cc1ccc(-n2nnnc2Sc2ccc(S(=O)(=O)NCCN(C)C)cc2[N+](=O)[O-])cc1	0.5	-3.5*	10	1	0.9	53*	0.057*
CC(NC(=O)/C(=C\c1ccco1)NC(=O)c1ccccc1Br)C(=O)O (centres undefined)	0.9	-0.019	4	1.3	0.9	11	nt
Nc1ccn(Cc2ccc(F)cc2)n1	1.1	-0.015	12	1	1.1	-10	nt
CC(/C=C1\SC(=S)N(NC(=O)c2ccc(O)cc2)C1=O)=C\c1ccccc1	0.8	nt	7	0.8	0.8	23	nt
CCCCCC[N+](C)(C)CC/C=C1/c2ccccc2Sc2ccc(Cl)cc21	nt	nt	nt	nt	nt	nt	0.045*
S=C(NCCc1ccccc1)N1CCN(C2CCCCC2)CC1	0.9	-2.7*	-1	1	1	7	0.063*
SMILES	Diaph act CS	ROMK mod	G6PDH CS	PMI act	PMI act hi M6P	Diaph inh CS	ROMK hit retest
CC(SC#N)C(=O)C12CC3CC(CC(C3)C1)C2 (centres undefined)	1	0.44	-6	1	1	5	nt
CC(=O)Nc1ccc(NC(=O)c2nc(-c3ccccc3)oc2C)cc1	0.9	0.94	0	1	1	7	nt
C/C(=N\NC(=O)c1c(Cl)c(C)nn1C)c1ccc(NC(=O)COc2ccc(Cl)cc2C)cc1	0.9	nt	5	1	1	12	nt
Cc1ccc(NS(=O)(=O)c2ccc(Br)cc2)nc1	0.9	1.3	26	1	1	7	nt
O=c1[nH]sc2ccccc12	1.1	-4.5*	2	1.1	1.5	-12	0.052*
Cc1ccc(C(C)C)c(OCc2nn(CC(=O)c3ccc(OC(F)F)cc3)c3[n+]2CCCCC3)c1	1.6	-4.2*	4	1	0.9	-65	0.055*
O=C(NCc1ccco1)C1CC(c2ccc(Cl)cc2)=NO1 (centres undefined)	1	4.6*	7	1	1.1	-3	0.093
O=C(NCCN1CCOCC1)c1ccccc1[N+](=O)[O-]	1.1	3.1*	10	1	1.1	-13	0.089
Cc1cc(C(F)(F)F)nn1CC(=O)NCc1cccs1	1	0.5	-1	0.9	1	2	nt
O=C1c2[nH]nc(-c3ccccc3O)c2C(c2cccc(Cl)c2)N1CC1CCCO1 (centres undefined)	0.8	-2.4*	-24	0.9	0.9	19	0.052*
CN1C/C(=N\S(=O)(=O)c2ccccc2)N(C)C1=O	0.9	1.5	-10	1.1	1.1	8	nt
Cc1cccn2c(=O)c(/C=C3\SC(=S)NC3=O)c(NCCCN3CCOCC3)nc12	nt	nt	nt	nt	nt	nt	0.053*
O=C(O)c1ccccc1C1=Nc2ccc(O)cc2Oc2cc(O)ccc21	0.9	nt	11	1.2	0.8	8	0.054*
COC(=O)CCn1c(C)cc(C(=O)COc2ccccc2C(N)=O)c1C	0.8	-5.4*	6	1.1	1	19	?
